Laboratory results as given in ChEMBL document CHEMBL1126073, “Synthesis of carbon-11 labeled iodinated cocaine derivatives and their distribution in baboon brain measured using positron emission tomography” (J Med Chem, 1992).

Key:
[1] = Percentage of tracer or metabolite (unchanged) in baboon plasma at 30 min after injection of the compound; format: ADME, cell-free; conditions: cercopithecidae, 0.5 h
How it was run: (§1)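 Arterial baboon plasma taken 1, 5, 10 and 30 min after injection of 11C tracer. 0.2 mL plasma in 1 mL acetonitrile, sonicated, centrifuged. Supernatant run on silica HPLC with acetonitrile/0.004 M (NH4)2HPO4 70/30 plus unlabelled carrier. Unchanged tracer, EME and void-volume acidic 11C measured as fractions of total. [11C]CO2 measured separately by volatilization assay. Mean of two experiments.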

[2] = Percentage of tracer or metabolite (acid metabolites) in baboon plasma at 1 min after injection of the compound; format: ADME, cell-free; conditions: cercopithecidae; how it was run: as §1
[3] = Percentage unmetabolized in baboon plasma at 30 min after administration.; format: functional, Cercopithecidae; how it was run: as §1
[4] = Percentage of tracer or metabolite (unchanged) in baboon plasma at 10 min after injection of the compound; format: ADME, cell-free; conditions: cercopithecidae; how it was run: as §1
[5] = Percentage of tracer or metabolite(EME) in baboon plasma at 5 min after injection of the compound; format: ADME, cell-free; conditions: cercopithecidae; how it was run: as §1
[6] = Clearance from plasma(with matabolite-corrected plasma radioactivity-time integral) at 30 min after administration.; format: ADME, cell-free; conditions: cercopithecidae, 0.5 h
How it was run: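 Anaesthetised baboons given 4.7–8.4 mCi 11C tracer. Automated arterial sampling for the first 2 min, then manual sampling. Plasma total radioactivity corrected for metabolites using two-component exponential fits to the metabolite fractions. Time-radioactivity integral to 30 min by cubic spline integration.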

[7] = Percentage of tracer or metabolite (acid metabolites) in baboon plasma at 10 min after injection of the compound; format: ADME, cell-free; conditions: cercopithecidae; how it was run: as §1
[8] = Percentage of tracer or metabolite (acid metabolites) in baboon plasma at 5 min after injection of the compound; format: ADME, cell-free; conditions: cercopithecidae; how it was run: as §1
[9] = (§2) Baboon plasma free fraction.; format: ADME, cell-free; conditions: cercopithecidae, read-out: Free fraction
How it was run: (§3)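 Free fraction by ultrafiltration: 11C-labelled compound added to 0.18 mL baboon plasma plus 0.02 mL 100 mM sodium phosphate pH 7.4 with 1 μg physostigmine (esterase block). Incubated 15 min at room temperature, vortexed every 5 min, centrifugal filter spun 5 min. Value = 11C concentration in ultrafiltrate / concentration in incubation mixture.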

[10] = Percentage of tracer or metabolite (CO2) in baboon plasma at 1 min after injection of the compound; format: ADME; conditions: cercopithecidae; how it was run: as §1
[11] = Percentage of tracer or metabolite(EME) in baboon plasma at 10 min after injection of the compound; format: ADME, cell-free; conditions: cercopithecidae; how it was run: as §1
[12] = Percentage of tracer or metabolite (acid metabolites) in baboon plasma at 30 min after injection of the compound; format: ADME, cell-free; conditions: cercopithecidae, 0.5 h; how it was run: as §1
[13] = Percentage of tracer or metabolite (unchanged) in baboon plasma at 5 min after injection of the compound; format: ADME, cell-free; conditions: cercopithecidae; how it was run: as §1
[14] = Percentage of tracer or metabolite(EME) in baboon plasma at 30 min after injection of the compound; format: ADME, cell-free; conditions: cercopithecidae, 0.5 h; how it was run: as §1
[15] = Percentage of tracer or metabolite(EME) in baboon plasma at 1 min after injection of the compound; format: ADME, cell-free; conditions: cercopithecidae; how it was run: as §1
Monkey [16] = test: Peak striatal uptake in baboon expressed as percentage of injected dose per mL of tissue.; format: functional, Cercopithecidae, Striatum
How it was run: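 Adult female baboons (n = 7, 14.2–18.5 kg), ketamine 10 mg/kg i.m. induction, then oxygen/nitrous oxide/isoflurane anaesthesia. 4.7–8.4 mCi of N-11C-methyl tracer injected intravenously per PET scan. Regional time-activity curves; peak striatal radioactivity expressed as percent of injected dose per mL of tissue.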

[17] = Percentage of tracer or metabolite (CO2) in baboon plasma at 10 min after injection of the compound; format: ADME, cell-free; conditions: cercopithecidae; how it was run: as §1
[18] = Percentage of tracer or metabolite (unchanged) in baboon plasma at 1 min after injection of the compound; format: ADME, cell-free; conditions: cercopithecidae; how it was run: as §1
[19] = Percentage of tracer or metabolite (CO2) in baboon plasma at 5 min after injection of the compound; format: ADME, cell-free; conditions: cercopithecidae; how it was run: as §1
[20] = Percentage of tracer or metabolite (CO2) in baboon plasma at 30 min after injection of the compound; format: ADME, cell-free; conditions: cercopithecidae, 0.5 h; how it was run: as §1
[21] = biological target: Sodium-dependent dopamine transporter (Rattus norvegicus, UniProt P23977); test: Concentration inhibiting [3H]cocaine binding site to rat striatal membranes.
Sodium-dependent dopamine transporter, sequence (P23977 whole entry): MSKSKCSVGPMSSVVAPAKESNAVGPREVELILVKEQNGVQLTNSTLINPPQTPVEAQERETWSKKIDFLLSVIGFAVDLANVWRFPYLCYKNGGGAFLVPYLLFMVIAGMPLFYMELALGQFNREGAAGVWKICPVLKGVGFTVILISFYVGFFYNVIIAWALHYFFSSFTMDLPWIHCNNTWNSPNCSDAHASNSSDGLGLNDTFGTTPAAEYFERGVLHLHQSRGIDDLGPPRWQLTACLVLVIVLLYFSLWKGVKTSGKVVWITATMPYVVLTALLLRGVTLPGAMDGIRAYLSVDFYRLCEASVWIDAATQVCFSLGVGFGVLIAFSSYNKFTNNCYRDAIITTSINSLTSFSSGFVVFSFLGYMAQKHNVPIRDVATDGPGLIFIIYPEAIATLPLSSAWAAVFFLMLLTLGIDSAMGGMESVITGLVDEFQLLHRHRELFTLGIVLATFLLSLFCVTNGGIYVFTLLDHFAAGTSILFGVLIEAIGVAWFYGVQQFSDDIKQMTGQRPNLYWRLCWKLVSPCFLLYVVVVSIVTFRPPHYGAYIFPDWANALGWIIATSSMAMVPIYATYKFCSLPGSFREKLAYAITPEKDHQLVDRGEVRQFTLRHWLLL
How it was run: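 Rat striatal membranes prepared in ice-cold 320 mM sucrose with 10 mM NaH2PO4, pH 7.45 (1000g 3 min, then 30000g 30 min pellet). About 0.25 mg protein incubated at room temperature for 20 min with 2 nM [3H]cocaine, inhibitors 6 nM to 20 μM. Filtration through polyethylenimine-soaked glass-fibre filters, ice-cold wash, liquid scintillation counting.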

Monkey [22] = test: as §2; format: functional, organism-based; conditions: Cercopithecidae; how it was run: as §3

Compound	Tracer [1] [%]	Tracer [2] [%]	Unmetabolized [3] [%]	Tracer [4] [%]	Tracer [5] [%]	Plasma integral [6] [uCi min ml-1]	Tracer [7] [%]	Tracer [8] [%]	fraction unbound [9]	Tracer [10] [%]	Tracer [11] [%]	Tracer [12] [%]	Tracer [13] [%]	Tracer [14] [%]	Tracer [15] [%]	Peak striatal uptake (Monkey [16])	Tracer [17] [%]	Tracer [18] [%]	Tracer [19] [%]	Tracer [20] [%]	further results
COC(=O)[C@H]1[C@@H](OC(=O)c2ccccc2)C[C@@H]2CC[C@H]1N2C [COCAINE]	17	0.4	17	31	13	2.1	38	22	0.1	6	11	60	44	12	12	0.06	37	70	30	44	–
COC(=O)C1C2CCC(C[C@@H]1OC(=O)c1ccccc1I)N2C (stereo partly specified)	33	0.02	33	48	0.2	6.1	52	15	–	-7	0.2	69	79	0.2	0.3	0.01	21	97	15	29	IC50 [21]: 350 nM; Fu (Monkey [22]): 0.003%
COC(=O)C1C2CCC(C[C@@H]1OC(=O)c1ccc(I)cc1)N2C (stereo partly specified)	22	0.5	22	48	2.5	1.8	45	17	0.06	1	2	71	60	2.6	1.5	0.04	21	90	7	32	–
COC(=O)C1C2CCC(C[C@@H]1OC(=O)c1cccc(I)c1)N2C (stereo partly specified)	36	0.4	36	60	3	2.8	35	18	0.016	3	1	51	77	4	0.7	0.03	33	95	17	43	–
